Reference: ChEMBL document CHEMBL1138467, “Indomethacin amides as a novel molecular scaffold for targeting Trypanosoma cruzi sterol 14alpha-demethylase” (J Med Chem, 2009)
Activity calls are given as the source filed them. The calls are words filed in the database; no cut-off is given here.

Columns and labels:
[1] = biological target: Sterol 14-alpha demethylase (Trypanosoma cruzi (strain CL Brener)) (UniProt Q7Z1V1); experiment: Inhibitory potency at Trypanosoma cruzi CYP51 assessed as molar ratio of drug to enzyme required to slow down the reaction twofold at 1 uM enzyme concentration
Chain of Sterol 14-alpha demethylase (Trypanosoma cruzi (strain CL Brener)) (Q7Z1V1 whole entry, looked up): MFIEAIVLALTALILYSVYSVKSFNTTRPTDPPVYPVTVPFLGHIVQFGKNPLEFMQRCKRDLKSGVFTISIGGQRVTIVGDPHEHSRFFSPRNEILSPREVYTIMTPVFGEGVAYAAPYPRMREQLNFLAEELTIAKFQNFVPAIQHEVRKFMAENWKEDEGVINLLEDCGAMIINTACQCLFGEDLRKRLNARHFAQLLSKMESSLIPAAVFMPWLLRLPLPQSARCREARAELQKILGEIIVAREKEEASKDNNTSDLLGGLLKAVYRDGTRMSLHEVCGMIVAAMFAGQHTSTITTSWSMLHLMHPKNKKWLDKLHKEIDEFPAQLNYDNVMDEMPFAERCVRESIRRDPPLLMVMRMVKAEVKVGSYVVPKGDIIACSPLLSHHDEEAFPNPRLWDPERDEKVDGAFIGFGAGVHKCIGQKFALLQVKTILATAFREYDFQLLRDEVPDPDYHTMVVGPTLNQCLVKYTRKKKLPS
Method in brief: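 Reconstituted with T. brucei CPR and DLPC (TCCYP51:CPR:DLPC 1:2:50). Final mix: 1 μM TCCYP51, 50 μM [3H]-MDL in MOPS pH 7.4 with KCl, MgCl2, glycerol and an isocitrate/isocitrate dehydrogenase system. Inhibitors 1–100 μM, 5 min preincubation at 37°C, started with NADPH. Sterols by reverse-phase radio-HPLC. I/E2 is the inhibitor/enzyme molar ratio halving the initial rate.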

[2] = biological target: T1, Prostaglandin G/H synthase 2 (Mus musculus) (UniProt Q05769); experiment: Inhibitory potency at mouse COX2 assessed as molar ratio of drug to enzyme required to slow down the reaction twofold at 0.1 uM enzyme concentration
T1 sequence (whole entry): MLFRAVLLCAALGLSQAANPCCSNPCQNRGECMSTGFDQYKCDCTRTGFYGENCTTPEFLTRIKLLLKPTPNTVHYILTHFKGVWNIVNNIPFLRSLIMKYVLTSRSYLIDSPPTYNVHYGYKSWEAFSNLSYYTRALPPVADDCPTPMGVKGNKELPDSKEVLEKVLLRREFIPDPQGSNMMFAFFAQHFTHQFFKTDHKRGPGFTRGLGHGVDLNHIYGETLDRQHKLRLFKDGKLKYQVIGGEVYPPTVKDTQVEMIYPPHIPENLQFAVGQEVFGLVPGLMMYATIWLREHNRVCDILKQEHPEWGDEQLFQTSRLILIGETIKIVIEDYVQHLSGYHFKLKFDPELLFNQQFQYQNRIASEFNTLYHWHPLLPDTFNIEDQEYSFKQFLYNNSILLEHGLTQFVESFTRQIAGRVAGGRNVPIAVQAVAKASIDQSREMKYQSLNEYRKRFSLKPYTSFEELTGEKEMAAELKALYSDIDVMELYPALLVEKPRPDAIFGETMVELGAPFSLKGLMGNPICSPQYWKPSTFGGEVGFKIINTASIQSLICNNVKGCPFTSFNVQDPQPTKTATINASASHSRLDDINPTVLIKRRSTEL
Method in brief: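 Mouse cyclooxygenase-2 at 100 nM final concentration. Potency is expressed as the inhibitor/enzyme molar ratio giving a two-fold decrease in the initial rate of catalysis (I/E2).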

Trypanosoma cruzi [3] = experiment: Antitrypanosomal activity against Trypanosoma cruzi amastigotes in cardiomyocytes; assay type: functional
Method in brief: (§1)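 Trypomastigotes (10^6) were pre-exposed for 30 min to inhibitor in DMSO (1–50 μM) or DMSO control. They then infected rat cardiomyocyte monolayers in triplicate at 10 parasites/cell for 2 h. Unbound parasites were removed and cells were grown in DMEM/10% FBS for 72 h. Parasites per 200 cells and % infection were counted on Giemsa-stained monolayers. Results are mean ± SD, with Student t test.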

Trypanosoma cruzi [4] = experiment: Antitrypanosomal activity against Trypanosoma cruzi trypomastigotes in cardiomyocytes; assay type: functional, organism-based; method in brief: as §1
[5] = biological target: Sterol 14-alpha demethylase (Trypanosoma cruzi (strain CL Brener), UniProt Q7Z1V1); experiment: Binding affinity to Trypanosoma cruzi CYP51 expressed in Escherichia coli by spectral titration
Chain of Sterol 14-alpha demethylase (Q7Z1V1 whole entry): as the sequence (Q7Z1V1 whole entry, looked up) above

Trypanosoma cruzi [6] = experiment: Antitrypanosomal activity against Trypanosoma cruzi trypomastigotes in cardiomyocytes at 10 uM after 72 hrs; assay type: functional, organism-based; method in brief: as §1
Trypanosoma cruzi [7] = experiment: Antitrypanosomal activity against Trypanosoma cruzi trypomastigote in cardiomyocytes assessed as decrease in intracellular parasites at 20 uM after 72 hrs; assay type: functional, organism-based; method in brief: as §1
Trypanosoma cruzi [8] = experiment: Antitrypanosomal activity against Trypanosoma cruzi epimastigotes assessed as blocking of cellular sterol composition at 50 uM after 24 hrs

Row | Structure (SMILES) | Ratio [1] | Ratio [2] | Activity (Trypanosoma cruzi [3]) | Activity (Trypanosoma cruzi [4]) | Kd [5] [nM] | Activity (Trypanosoma cruzi [6]) | Activity (Trypanosoma cruzi [7]) | EC50 (Trypanosoma cruzi [3]; read-out: ED50 (the source's name)) [nM] | Activity (Trypanosoma cruzi [8])
1 | COc1ccc2c(c1)c(CC(=O)NCc1ccc(C(F)(F)F)nc1)c(C)n2C(=O)c1ccc(Cl)cc1 | 7.7 | < 1 |  |  |  |  |  |  | 
2 | CC1CCC(C(=O)NC(Cc2c[nH]c3ccccc23)C(=O)Nc2ccncc2)CC1 (stereo unspecified) |  |  | Dose-dependent effect | Dose-dependent effect |  |  |  |  | 
3 | COc1ccc2c(c1)c(CC(=O)NCc1ccncc1)c(C)n2C(=O)c1ccc(Cl)cc1 | 10 | 10 |  |  | 540 |  |  |  | 
4 | COc1ccc2c(c1)c(CC(=O)NCc1ccc(Cl)nc1)c(C)n2C(=O)c1ccc(Cl)cc1 | 4.2 | < 1 | Dose-dependent effect | Dose-dependent effect |  |  |  |  | 
5 | COc1ccc2c(c1)c(CC(=O)NCCc1cccc(Cl)c1)c(C)n2C(=O)c1ccc(Cl)cc1 | < 1 | < 1 |  |  | 360 | Active | Active |  | 
6 | COc1ccc2c(c1)c(CC(=O)NCC(C)c1ccccc1)c(C)n2C(=O)c1ccc(Cl)cc1 (stereo unspecified) | < 1 | > 40 |  |  | 150 | Active | Active |  | 
7 | COc1ccc2c(c1)c(CC(=O)Nc1cccnc1)c(C)n2C(=O)c1ccc(Cl)cc1 | 9.1 | 2.1 |  |  | 290 |  |  |  | 
8 | COc1ccc2c(c1)c(CC(=O)Nc1ccccn1)c(C)n2C(=O)c1ccc(Cl)cc1 | 11 | 2.1 |  |  | 3300 |  |  |  | 
9 | COc1ccc2c(c1)c(CC(=O)NC(C)c1ccncc1)c(C)n2C(=O)c1ccc(Cl)cc1 (stereo unspecified) | 8.5 | 1.7 |  |  | 370 |  |  |  | 
10 | COc1ccc2c(c1)c(CC(=O)NCc1ccccn1)c(C)n2C(=O)c1ccc(Cl)cc1 | 13 | > 10 | Dose-dependent effect | Dose-dependent effect | 7600 |  |  |  | 
11 | O=C(Nc1ccncc1)C1c2ccccc2Oc2ccccc21 | 14 |  |  |  | 750 |  |  |  | 
12 | CCC(C(=O)Nc1ccncc1)c1ccccc1 (stereo unspecified) | 10 |  |  |  | 440 |  |  |  | 
13 | COc1ccc2c(c1)c(CC(=O)Nc1ncccn1)c(C)n2C(=O)c1ccc(Cl)cc1 | 15 | 3.6 |  |  |  |  |  |  | 
14 | COc1ccc2c(c1)c(CC(=O)NCCc1cccnc1)c(C)n2C(=O)c1ccc(Cl)cc1 | 6.3 |  |  | Dose-dependent effect | 2310 |  |  | < 1000 | Active
